Screening data: PubChem, Broad Institute
Sampled rows, rich in hits. Any-hit rate of the full collection: about 2.2%.
Statin myotox sup: suppression of simvastatin myotoxicity; 330,000 compounds, 0.78% hits; rescue of ATP level, % at 7.49 µM; C2C12 myotubes + simvastatin, ATP luminescence, 48 h; scaled: DMSO 0, geranylgeraniol control 100;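 active means mean ATP rescue above about 67%, or every replicate alone reaching that limit, limit read from the data, passing the limit was not always enough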;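 further: myotubes were challenged with 10 µM simvastatin during compound exposure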
E-sel inducer: E-selectin induction on HUVECs. P16581. HUVEC E-selectin immunofluorescence imaging; normalized: neutral wells 0, TNF-alpha wells 100. activation, % at 7.58 µM. 260,000 compounds, 0.37% hits. AID 686992;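 active means mean E-selectin-positive cell signal at least 10% of the positive control, reached in at least 60% of replicates, without over 20% cell loss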
Target sequence (P16581 whole entry, looked up): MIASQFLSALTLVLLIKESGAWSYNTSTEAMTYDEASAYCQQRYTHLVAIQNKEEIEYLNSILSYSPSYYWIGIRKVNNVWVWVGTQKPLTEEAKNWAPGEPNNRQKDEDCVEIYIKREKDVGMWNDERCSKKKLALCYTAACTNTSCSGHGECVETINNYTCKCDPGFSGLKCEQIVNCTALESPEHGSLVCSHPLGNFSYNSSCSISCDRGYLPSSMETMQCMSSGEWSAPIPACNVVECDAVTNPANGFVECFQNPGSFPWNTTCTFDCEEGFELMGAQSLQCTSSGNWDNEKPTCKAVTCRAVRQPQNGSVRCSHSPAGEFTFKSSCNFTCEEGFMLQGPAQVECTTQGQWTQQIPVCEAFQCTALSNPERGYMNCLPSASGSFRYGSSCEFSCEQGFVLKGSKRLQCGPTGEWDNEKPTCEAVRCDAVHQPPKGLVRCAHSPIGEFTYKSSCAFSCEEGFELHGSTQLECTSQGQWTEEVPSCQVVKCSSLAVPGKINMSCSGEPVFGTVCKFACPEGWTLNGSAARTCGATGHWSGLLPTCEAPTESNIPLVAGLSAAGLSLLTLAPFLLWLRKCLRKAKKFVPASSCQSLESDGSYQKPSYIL
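Assay system: HUVEC, human umbilical vein endothelial cells / Amount: 3,000 HUVEC/well / Controls: TNF-alpha positive control, DMSO neutral control / Compound dosing: single concentration / Medium: EGM-2 over gelatin coat / Evaluation: percent E-selectin-positive cells / Signal: immunofluorescence imaging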
DENV2 CPE: DENV2-induced cell death inhibition | DENV2-infected cells, cytopathic effect rescue, plate reader | CPE inhibition, % at 9.99 µM | 350,000 compounds, 1.7% hits; in the data active means CPE inhibition above about 20%, passing the limit was not always enough; tested in BHK-21 cells;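 further: 0% = median of neutral control wells and 100% = median of positive control wells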
* marks the source's active call; other numbers are inactive results; ! = not confirmed by another sample.

What do the screens show for `CC1CCN(S(=O)(=O)c2ccc(C(=O)Nc3nnc(-c4ccco4)o3)cc2)CC1`?
Statin myotox sup: -11; E-sel inducer: -1; DENV2 CPE: 90*

How did CCc1cnc(N2[C@@H](C#N)[C@@H](c3ccccc3)[C@@H]2CO)s1 do in these assays?
Statin myotox sup: -10; E-sel inducer: 1; DENV2 CPE: 49*

What do the screens show for `COc1cccc(N2CC(C(=O)Nc3ccc(F)cc3)CC2=O)c1` (centres undefined)?
Statin myotox sup: -4; E-sel inducer: 0; DENV2 CPE: 27*

Results for COCC(=O)N1[C@@H](CO)[C@H](c2ccccc2)C12CN(C(=O)c1ccccc1)C2 ?
E-sel inducer: 0; DENV2 CPE: 2

How did CCc1cc[n+](-c2nc([O-])sc2C=O)cc1 do in these assays?
Statin myotox sup: 108*

Results for O=C(C1=C[C@H](c2ccc(Br)cc2)C[C@H](OCc2ccc(CO)cc2)O1)N1CCCCCCC1 ?
DENV2 CPE: 9

What do the screens show for `C[C@H](CO)N1C[C@H](C)[C@@H](CN(C)C)OCCCC[C@H](C)Oc2ccc(NS(=O)(=O)c3ccc(F)cc3)cc2C1=O`?
Statin myotox sup: -12; E-sel inducer: 0; DENV2 CPE: -15

Results for CNC[C@@H]1Oc2ccc(NC(=O)C3CC3)cc2CC(=O)N([C@H](C)CO)C[C@H]1C ?
Statin myotox sup: -5; E-sel inducer: 1; DENV2 CPE: 5

What do the screens show for `C[C@@H]1CN([C@@H](C)CO)C(=O)c2cc(NS(=O)(=O)c3ccc(F)cc3)ccc2O[C@H]1CN(C)C(=O)NC1CCCCC1`?
Statin myotox sup: 9; E-sel inducer: inconclusive; DENV2 CPE: 35*

Results for COc1ccc(NS(=O)(=O)c2cc(NC(=O)c3ccccn3)ccc2OC)cc1Br ?
Statin myotox sup: 14; E-sel inducer: 0; DENV2 CPE: 10

What do the screens show for `COCC(=O)N1C[C@H](C)[C@H](OC)CN(C)C(=O)c2ccc(NC(=O)c3ccccc3)cc2OC[C@H]1C`?
Statin myotox sup: 7; E-sel inducer: 0; DENV2 CPE: 5

What do the screens show for `O=C(c1ccc(OC(F)(F)F)cc1)c1ncc[nH]1`?
Statin myotox sup: -3

Results for C[C@@H]1CN([C@H](C)CO)C(=O)c2cccc(NS(C)(=O)=O)c2O[C@H]1CN(C)Cc1ccc(C(=O)Nc2ccccc2N)cc1 ?
DENV2 CPE: -1

Results for O=C(NC[C@H]1[C@@H](c2ccccc2)[C@H](CO)N1C(=O)C1CC1)NC1CCCC1 ?
Statin myotox sup: 5; E-sel inducer: 1; DENV2 CPE: -3

What do the screens show for `O=C(NCCc1ccncc1)[C@H]1[C@H](CO)[C@H]2Cn3c(cccc3=O)[C@@H]1N2Cc1ccccc1F`?
Statin myotox sup: 11; E-sel inducer: 0; DENV2 CPE: -5

How did COCCNC(=O)C[C@@H]1C[C@@H]2c3cc(NC(=O)c4ccc5c(c4)OCO5)ccc3O[C@@H]2[C@H](CO)O1 do in these assays?
Statin myotox sup: -6; E-sel inducer: 0; DENV2 CPE: 11

How did COc1ccc(C)cc1NC(=O)CC1COc2ccccc2O1 (centres undefined) do in these assays?
Statin myotox sup: -2; DENV2 CPE: -7

What do the screens show for `COc1cccc(-c2ccc(C3[C@H]4CNC[C@@H]3N4C(=O)Nc3ccc(C(F)(F)F)cc3)cc2)c1` (some centres undefined)?
E-sel inducer: 0; DENV2 CPE: 33*!

What do the screens show for `CO[C@@H]1CN(C)C(=O)c2ccc(NC(=O)NC(C)C)cc2OC[C@H](C)N(C(=O)CC2CC2)C[C@H]1C`?
Statin myotox sup: 0; E-sel inducer: 0; DENV2 CPE: 32*

How did Cc1nc2ccccc2nc(=O)c1NNc1ccccc1 do in these assays?
DENV2 CPE: 1

How did Cc1ccc(Cn2cc(CN3CC(N4CCSCC4)CS3(=O)=O)nn2)cc1 (centres undefined) do in these assays?
E-sel inducer: -1; DENV2 CPE: 31*

What do the screens show for `C[C@@H]1CN([C@@H](C)CO)C(=O)c2cc(NC(=O)CCC(F)(F)F)ccc2O[C@@H](C)CCCCO[C@@H]1CN(C)Cc1ccccc1`?
Statin myotox sup: -1; E-sel inducer: 0

Results for COc1ccc(S(=O)(=O)Nc2cccc3c2O[C@H](CN(C)C(=O)Nc2ccc(C(F)(F)F)cc2)[C@H](C)CN([C@H](C)CO)C3=O)cc1 ?
Statin myotox sup: inconclusive; E-sel inducer: 1; DENV2 CPE: 9

What do the screens show for `C=CCC1NS(=O)(=O)OC(COC)C1C` (centres undefined)?
Statin myotox sup: -4; DENV2 CPE: 46*

How did COC(=O)c1cc(=O)n(CCc2ccccc2F)c(=Nc2ccc(F)c(Cl)c2)s1 do in these assays?
Statin myotox sup: 110*; E-sel inducer: 0; DENV2 CPE: -1

How did C[C@@H]1CN([C@H](C)CO)C(=O)c2cc(NC(=O)CCCN(C)C)ccc2O[C@H]1CN(C)S(=O)(=O)c1cn(C)cn1 do in these assays?
E-sel inducer: 0; DENV2 CPE: 6

How did Cc1ccc(S(=O)(=O)Nc2ccc3c(c2)C(=O)N([C@@H](C)CO)C[C@H](C)[C@H](CN(C)C(=O)C2CCCCC2)OCCCC[C@H](C)O3)cc1 do in these assays?
E-sel inducer: 0; DENV2 CPE: 10

What do the screens show for `CC1C=NC(S(=O)(=O)N2CC[C@@H]3[C@H]2c2cc(-c4cccc(F)c4)ccc2N(C)[C@H]3CO)=N1` (some centres undefined)?
Statin myotox sup: -8; E-sel inducer: 0; DENV2 CPE: -3

Results for Cc1cc(C(=O)COC(=O)c2ccc3c(c2)NC(=O)CS3)c(C)n1CCc1ccc(Cl)cc1 ?
DENV2 CPE: -2

Results for C[C@H](CO)N1C[C@H](C)[C@@H](CN(C)C(=O)C2CCOCC2)Oc2ncc(C3=CCCCC3)cc2C1=O ?
Statin myotox sup: 23; E-sel inducer: 0; DENV2 CPE: 45*

Results for COc1ccc2c3c([nH]c2c1)[C@@H](CO)N(Cc1nccs1)CC31CCN(Cc2cccnc2)CC1 ?
E-sel inducer: 0; DENV2 CPE: -2

How did COc1ccccc1-c1cnc2c(c1)C(=O)N([C@@H](C)CO)C[C@@H](C)[C@@H](CN(C)C(=O)CC1CC1)O2 do in these assays?
Statin myotox sup: 8; E-sel inducer: 0; DENV2 CPE: -4

Results for Cc1nc2ccccn2c1-c1nnco1 ?
Statin myotox sup: 72*

Results for C[C@@H]1CCCCO[C@H](CN(C)Cc2ccncc2)[C@H](C)CN([C@@H](C)CO)C(=O)c2cc(NC(=O)Nc3ccc(F)cc3)ccc2O1 ?
Statin myotox sup: 28; E-sel inducer: 0; DENV2 CPE: inconclusive

What do the screens show for `CCC(=O)N1CCc2cc(S(=O)(=O)NCCCN3CCN(Cc4ccccc4)CC3)ccc21`?
Statin myotox sup: 156*

Results for COc1ccc(-c2nc3ccc(Br)cn3c2Cc2cccc(F)c2)cc1OC ?
Statin myotox sup: 8; E-sel inducer: 1; DENV2 CPE: 9

What do the screens show for `Cc1cc(C)nc(SCC(=O)NC2=NN=C(c3ccc(Br)cc3)CS2)n1`?
Statin myotox sup: 145*

Results for C[C@@H]1CCCCO[C@@H](CN(C)C(=O)c2ccccc2)[C@H](C)CN([C@H](C)CO)C(=O)c2cc(NC(=O)NC3CCCCC3)ccc2O1 ?
Statin myotox sup: -50; E-sel inducer: 0; DENV2 CPE: 1
